ChEMBL document CHEMBL2034818, “Synthesis and evaluation of boronic acids as inhibitors of Penicillin Binding Proteins of classes A, B and C” (Bioorg Med Chem, 2012)
Substitutions are numbered along the chain they refer to. pIC50, pKi: −log10 of the molar value.

How the values were obtained:
[1] = target: D-alanyl-D-alanine carboxypeptidase (Actinomadura sp. R39) (UniProt P39045); assay: Inhibition of Actinomadura sp. R39 PBP using S2d as substrate assessed as residual activity at 1 mM incubated for 60 mins prior to substrate addition by DTNB-based spectrophotometry
D-alanyl-D-alanine carboxypeptidase (Actinomadura sp. R39), sequence (P39045 whole entry): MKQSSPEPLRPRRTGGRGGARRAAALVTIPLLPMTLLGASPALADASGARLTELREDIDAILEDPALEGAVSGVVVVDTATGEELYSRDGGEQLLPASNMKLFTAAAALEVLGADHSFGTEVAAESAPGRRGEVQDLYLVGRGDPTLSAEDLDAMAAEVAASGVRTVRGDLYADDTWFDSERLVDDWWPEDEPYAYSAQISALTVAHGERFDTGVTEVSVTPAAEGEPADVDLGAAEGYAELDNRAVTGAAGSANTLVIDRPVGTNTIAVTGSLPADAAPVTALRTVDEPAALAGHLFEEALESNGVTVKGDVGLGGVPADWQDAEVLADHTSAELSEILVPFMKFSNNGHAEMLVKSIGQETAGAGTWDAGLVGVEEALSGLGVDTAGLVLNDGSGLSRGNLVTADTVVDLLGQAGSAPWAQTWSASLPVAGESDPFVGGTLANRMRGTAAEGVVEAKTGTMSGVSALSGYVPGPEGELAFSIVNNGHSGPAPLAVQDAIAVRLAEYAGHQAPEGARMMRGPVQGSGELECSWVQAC
Summary of the method: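 R39 (Actinomadura, prepared per Granier), 3.5 nM, pre-incubated with inhibitor 60 min at 25 °C in 10 mM sodium phosphate pH 7.2, 100 mM NaCl, 100 mM D-alanine, 0.01 mg/mL BSA; inhibitors from DMF stock, 1% DMF final. Residual activity from initial rate of S2d (1 mM) hydrolysis with DTNB (1 mM), read at 412 nm, corrected for spontaneous hydrolysis; triplicates, uninhibited control six replicates per plate.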

[2] = target: T1, Penicillin-binding protein 2X (Streptococcus pneumoniae R6) (UniProt P59676); assay: Inhibition of penicillin-sensitive Streptococcus pneumoniae R6 PBP2x using S2d as substrate assessed as residual activity at 1 mM incubated for 60 mins prior to substrate addition by DTNB-based spectrophotometry
T1 sequence (whole entry): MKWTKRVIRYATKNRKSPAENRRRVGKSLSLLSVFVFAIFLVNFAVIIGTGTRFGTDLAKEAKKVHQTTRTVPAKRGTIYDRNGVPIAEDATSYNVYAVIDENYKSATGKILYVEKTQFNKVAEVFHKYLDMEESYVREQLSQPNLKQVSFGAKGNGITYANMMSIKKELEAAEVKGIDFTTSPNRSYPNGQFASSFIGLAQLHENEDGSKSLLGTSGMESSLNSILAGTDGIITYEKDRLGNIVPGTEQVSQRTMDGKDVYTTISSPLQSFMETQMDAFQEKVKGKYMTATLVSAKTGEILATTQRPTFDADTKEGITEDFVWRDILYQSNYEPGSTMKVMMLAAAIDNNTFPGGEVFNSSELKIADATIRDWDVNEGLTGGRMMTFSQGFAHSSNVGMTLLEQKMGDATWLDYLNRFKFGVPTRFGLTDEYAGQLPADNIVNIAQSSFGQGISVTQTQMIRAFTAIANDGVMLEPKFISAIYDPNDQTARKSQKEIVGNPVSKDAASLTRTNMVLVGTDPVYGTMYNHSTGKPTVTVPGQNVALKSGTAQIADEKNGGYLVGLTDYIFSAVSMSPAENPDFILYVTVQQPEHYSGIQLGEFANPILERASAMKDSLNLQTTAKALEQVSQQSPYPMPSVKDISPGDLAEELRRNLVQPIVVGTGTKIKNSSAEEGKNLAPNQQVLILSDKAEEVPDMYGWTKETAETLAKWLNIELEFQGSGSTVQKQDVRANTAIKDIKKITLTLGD
Summary of the method: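 S. pneumoniae PBP2x-R6, 0.09 µM, pre-incubated with inhibitor in 10 mM sodium phosphate pH 7.0 with 0.01 mg/mL BSA, 60 min, 25 °C; 1% DMF final. S2d (1 mM) plus DTNB (1 mM) then added; residual activity taken from initial hydrolysis rate at 412 nm, corrected for spontaneous hydrolysis; triplicates, six no-inhibitor controls per plate.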

[3] = tested on: Streptococcus pneumoniae; assay: Inhibition of Streptococcus pneumoniae PBP1b assessed as residual activity at 1mM incubated for 60 mins prior to fluoresceyl-ampicillin labelling measured after 20 mins by SDS-PAGE analysis in the presence of triton X 100
Summary of the method: (§1)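 Assay A: purified S. pneumoniae PBP1b (0.7 µM) pre-incubated with inhibitor in 10 mM sodium phosphate pH 7.0, 60 min, 25 °C, 0.01% Triton X-100. Remaining active enzyme labelled with fluoresceyl-ampicillin (10 µM), 20 min; reaction stopped, run on SDS-PAGE, fluorescence of the band quantified as residual activity.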

[4] = tested on: Streptococcus pneumoniae; assay: Inhibition of Streptococcus pneumoniae PBP1b assessed as residual activity at 100 uM incubated for 60 mins prior to fluoresceyl-ampicillin labelling measured after 20 mins by SDS-PAGE analysis in the presence of triton X 100; summary of the method: as §1
[5] = target: T2, Penicillin-binding protein 2x (Streptococcus pneumoniae serotype 4 (strain ATCC BAA-334 / TIGR4)) (UniProt P14677); assay: Inhibition of penicillin-resistant Streptococcus pneumoniae 5204 PBP2x using S2d as substrate assessed as residual activity at 1 mM incubated for 4 hrs prior to substrate addition by DNTB-based spectrophotometry
T2 sequence (whole entry): T1 sequence (whole entry) with M385T

[6] = tested on: Staphylococcus aureus; assay: Inhibition of penicillin-resistant Staphylococcus aureus PBP2a assessed as residual activity at 1 mM incubated for 4 hrs prior to prior to fluoresceyl-ampicillin labelling measured after 20 mins by SDS-PAGE analysis
[7] = tested on: Enterococcus faecium; assay: Inhibition of penicillin-resistant Enterococcus faecium PBP5fm assessed as residual activity at 1 mM incubated for 4 hrs prior to prior to fluoresceyl-ampicillin labelling measured after 20 mins by SDS-PAGE analysis
[8] = Inhibition of Streptococcus pneumoniae PBP1b incubated for 60 mins prior to fluoresceyl-ampicillin labelling measured after 20 mins by SDS-PAGE analysis in the presence of triton X 100; summary of the method: as §1
[9] = target: T3, D-alanyl-D-alanine carboxypeptidase (Actinomadura sp. R39, UniProt P39045); assay: Inhibition of Actinomadura sp. R39 PBP using S2d as substrate incubated for 60 mins prior to substrate addition by DTNB-based spectrophotometry
T3 sequence (P39045 whole entry): as the sequence (P39045 whole entry) above
Summary of the method: (§2)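 PBP purified per earlier method. Pre-incubation: enzyme with inhibitor (DMF stock, 1% DMF final) at 25 °C for 60 min. Buffer for R39 (3.5 nM): 10 mM sodium phosphate pH 7.2, 100 mM NaCl, 100 mM D-alanine, 0.01 mg/mL BSA. Buffer for PBP2xR6: 10 mM sodium phosphate pH 7.0, 0.01 mg/mL BSA. S2d (1 mM) and DTNB (1 mM) then added. Initial hydrolysis rate read at 412 nm. Triplicates. IC50 by non-linear regression of residual activity over a concentration range, with 0.01% Triton X-100.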

[10] = target: T4, Penicillin-binding protein 2X (Streptococcus pneumoniae R6, UniProt P59676); assay: Inhibition of penicillin-sensitive Streptococcus pneumoniae R6 PBP2x using S2d as substrate incubated for 60 mins prior to substrate addition by DTNB-based spectrophotometry; summary of the method: as §2
T4 sequence (P59676 whole entry): T1 sequence (whole entry)

[11] = Inhibition of Streptococcus pneumoniae PBP1b using PATP thioester as substrate incubated for 60 mins prior to substrate addition by DNTB-based spectrophotometry in the presence of triton X 100
Summary of the method: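 Assay B: S. pneumoniae PBP1b (0.2 µM) pre-incubated with inhibitor 60 min at 25 °C in 10 mM sodium phosphate pH 7.0, 100 mM D-alanine, 0.01 mg/mL BSA, 0.01% Triton X-100. Residual activity from initial rates of PATP thioester (5 mM) hydrolysis with DTNB (1.0 mM); IC50 by non-linear regression of residual activity across concentrations.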

[12] = tested on: Streptococcus pneumoniae; assay: Inhibition of Streptococcus pneumoniae PBP1b using PATP thioester as substrate assessed as residual activity at 1 mM incubated for 60 mins prior to substrate addition by DNTB-based spectrophotometry
Summary of the method: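 PBP1b (0.2 µM) pre-incubated with inhibitor for 60 min at 25 °C in 10 mM sodium phosphate pH 7.0, 100 mM D-alanine, 0.01 mg/mL BSA. PATP thioester (5 mM) and DTNB (1.0 mM) then added. Residual activity derived from initial hydrolysis rates against no-inhibitor controls.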

[13] = target: T3, D-alanyl-D-alanine carboxypeptidase; assay: Binding affinity to Actinomadura sp. R39 PBP

Compound	Activity [1]	Activity [2]	Activity [3]	Activity [4]	Activity [5]	Activity [6]	Activity [7]	pIC50 [8]	pIC50 [9]	pIC50 [10]	pIC50 [11]	Activity [12]	pKi [13]
O=C(CCc1ccccc1)NCB(O)O	51%	71%	0%	95%	99%	83%	79%	–	–	–	–	–	–
COc1cccc(C(=O)NCB(O)O)c1	50%	55%	23%	–	101%	91%	89%	4.10	–	–	–	–	–
COc1cccc(OC)c1C(=O)NCB(O)O	0%	26%	–	–	100%	–	–	–	5.89	3.56	< 3.00	67%	5.82
Cc1ccccc1C(=O)NCB(O)O	45%	70%	–	27%	105%	88%	85%	–	–	–	4.74	–	–
